Source: ChEMBL document CHEMBL3632581, “Dimers of Melampomagnolide B Exhibit Potent Anticancer Activity against Hematological and Solid Tumor Cells” (J Med Chem, 2015)

Columns and labels:
KM12 = test: Cytotoxicity against human KM12 cells after 48 hrs by SRB assay; assay type: functional; conditions: KM12, 48 h; for CC50: read-out: LC50 (the source's name)
Method in brief: (§1)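 NCI-60 five-dose screen at 10−8 to 10−4 M. Cells were plated at 5,000–40,000/well in RPMI 1640 with 5% FBS and 2 mM L-glutamine, then preincubated 24 h, and time-zero plates were TCA-fixed. Compound was added from DMSO stocks and exposed 48 h at 37 °C. Cells were TCA-fixed, SRB-stained, and read at 515 nm. LC50 is the concentration halving the cell population through cell death.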

[1] = Antileukemic activity against human AML05 cells after 24 hrs by annexin V/7-AAD staining-based flow cytometric analysis; assay type: functional, cell-based
Method in brief: (§2)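 Primary AML specimens from consenting donors, isolated by Ficoll-Paque gradient and sometimes cryopreserved. Cells were held 1 h in serum-free IMDM with 20% BIT 9500, LDL and β-mercaptoethanol before drug (DMSO stock diluted in PBS, ≤0.5% DMSO final). Exposure was 24 h over 0.5-10 μM. Annexin V/7-AAD double-negative cells, normalized to vehicle, gave the EC50. Run in triplicate.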

A549 = test: Cytotoxicity against human A549 cells after 48 hrs by SRB assay; assay type: functional; conditions: A549, 48 h; for CC50: read-out: LC50 (the source's name); method in brief: as §1
[2] = Potency index, ratio of parthenolide EC50 to compound EC50 for human M9-ENL1 cells; assay type: functional
OVCAR-8 = test: Cytotoxicity against human OVCAR8 cells after 48 hrs by SRB assay; assay type: functional; conditions: OVCAR-8, 48 h; for CC50: read-out: LC50 (the source's name); method in brief: as §1
NCI-H23 = test: Cytotoxicity against human NCI-H23 cells after 48 hrs by SRB assay; assay type: functional; conditions: NCI-H23, 48 h; for CC50: read-out: LC50 (the source's name); method in brief: as §1
TK-10 = test: Cytotoxicity against human TK10 cells after 48 hrs by SRB assay; assay type: functional; conditions: TK-10, 48 h; for CC50: read-out: LC50 (the source's name)
Method in brief: (§3)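 NCI-60 screen: cells grown in RPMI 1640 with 5% FBS and 2 mM L-glutamine, plated at 5,000–40,000 cells/well by doubling time, and preincubated 24 h at 37 °C before drug. Drug was diluted from DMSO stock and given at five concentrations, 10−4 to 10−8 M, for 48 h. Cells fixed with cold TCA, SRB stained, OD read at 515 nm against time-zero and vehicle plates. LC50 taken as the concentration that halves cell population through cell death.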

SF-295 = test: Cytotoxicity against human SF295 cells after 48 hrs by SRB assay; assay type: functional; conditions: SF-295, 48 h; for CC50: read-out: LC50 (the source's name); method in brief: as §1
[3] = Antileukemic activity against human AML01 cells after 24 hrs by annexin V/7-AAD staining-based flow cytometric analysis; assay type: functional, cell-based; method in brief: as §2
MDA-MB-231 = test: Cytotoxicity against human MDA-MB-231 cells after 48 hrs by SRB assay; assay type: functional; conditions: MDA-MB-231, 48 h; method in brief: as §1
MDA-MB-435 = test: Cytotoxicity against human MDA-MB-435 cells after 48 hrs by SRB assay; assay type: functional; conditions: MDA-MB-435, 48 h; for CC50: read-out: LC50 (the source's name); method in brief: as §1
SK-MEL-2 = test: Cytotoxicity against human SK-MEL-2 cells after 48 hrs by SRB assay; assay type: functional; conditions: SK-MEL-2, 48 h; for CC50: read-out: LC50 (the source's name); method in brief: as §1
HCT-116 = test: Cytotoxicity against human HCT116 cells after 48 hrs by SRB assay; assay type: functional; conditions: HCT-116, 48 h; for CC50: read-out: LC50 (the source's name); method in brief: as §1
NCI-H460 = test: Cytotoxicity against human NCI-H460 cells after 48 hrs by SRB assay; assay type: functional; conditions: NCI-H460, 48 h; for CC50: read-out: LC50 (the source's name); method in brief: as §1
[4] = Cytotoxicity against human Hs 578T cells after 48 hrs by SRB assay; assay type: functional; conditions: for CC50: read-out: LC50 (the source's name); method in brief: as §1
DU-145 = test: Cytotoxicity against human DU145 cells after 48 hrs by SRB assay; assay type: functional; conditions: DU-145, 48 h; method in brief: as §1
SR = test: Cytotoxicity against human SR cells after 48 hrs by SRB assay; assay type: functional; conditions: for CC50: read-out: LC50 (the source's name); method in brief: as §3
SK-OV-3 = test: Cytotoxicity against human SKOV3 cells after 48 hrs by SRB assay; assay type: functional; conditions: SK-OV-3, 48 h; for CC50: read-out: LC50 (the source's name); method in brief: as §1
MOLT-4 = test: Cytotoxicity against human MOLT4 cells after 48 hrs by SRB assay; assay type: functional; conditions: MOLT-4, 48 h; for CC50: read-out: LC50 (the source's name); method in brief: as §1
HCC 2998 = test: Cytotoxicity against human HCC2998 cells after 48 hrs by SRB assay; assay type: functional; conditions: HCC 2998, 48 h; for CC50: read-out: LC50 (the source's name); method in brief: as §1
NCI-H226 = test: Cytotoxicity against human NCI-H226 cells after 48 hrs by SRB assay; assay type: functional; conditions: NCI-H226, 48 h; for CC50: read-out: LC50 (the source's name); method in brief: as §1
SN12C = test: Cytotoxicity against human SN12C cells after 48 hrs by SRB assay; assay type: functional; conditions: for CC50: read-out: LC50 (the source's name); method in brief: as §1
LOX IMVI = test: Cytotoxicity against human LOXIMVI cells after 48 hrs by SRB assay; assay type: functional; conditions: for CC50: read-out: LC50 (the source's name); method in brief: as §1
HCT-15 = test: Cytotoxicity against human HCT15 cells after 48 hrs by SRB assay; assay type: functional; conditions: HCT-15, 48 h; for CC50: read-out: LC50 (the source's name); method in brief: as §1
PC-3 = test: Cytotoxicity against human PC3 cells after 48 hrs by SRB assay; assay type: functional; conditions: PC-3, 48 h; method in brief: as §1
UACC-62 = test: Cytotoxicity against human UACC62 cells after 48 hrs by SRB assay; assay type: functional; conditions: UACC-62, 48 h; for CC50: read-out: LC50 (the source's name); method in brief: as §3
U-251 = test: Cytotoxicity against human U251 cells after 48 hrs by SRB assay; assay type: functional; conditions: U-251, 48 h; for CC50: read-out: LC50 (the source's name); method in brief: as §3
MCF7 = test: Cytotoxicity against human MCF7 cells after 48 hrs by SRB assay; assay type: functional; conditions: MCF7, 48 h
Method in brief: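 NCI-60 screen: cells in RPMI 1640 with 5% FBS and 2 mM L-glutamine, preincubated 24 h at 37 °C. Compound was then added for 48 h at five concentrations (10−4 to 10−8 M). Cells were fixed with cold TCA and stained with 0.4% SRB in 1% acetic acid, and OD read at 515 nm. GI50 is the concentration halving net protein increase versus control.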

CAKI-1 = test: Cytotoxicity against human Caki1 cells after 48 hrs by SRB assay; assay type: functional; conditions: CAKI-1, 48 h; for CC50: read-out: LC50 (the source's name); method in brief: as §1
OVCAR-4 = test: Cytotoxicity against human OVCAR4 cells after 48 hrs by SRB assay; assay type: functional; conditions: OVCAR-4, 48 h; for CC50: read-out: LC50 (the source's name); method in brief: as §1
RXF 393 = test: Cytotoxicity against human RXF393 cells after 48 hrs by SRB assay; assay type: functional; conditions: RXF 393, 48 h; for CC50: read-out: LC50 (the source's name); method in brief: as §1
[5] = Cytotoxicity against human NCI-ADR-RES cells after 48 hrs by SRB assay; assay type: functional; conditions: for CC50: read-out: LC50 (the source's name); method in brief: as §1
SNB-75 = test: Cytotoxicity against human SNB75 cells after 48 hrs by SRB assay; assay type: functional; conditions: SNB-75, 48 h; for CC50: read-out: LC50 (the source's name); method in brief: as §1

## C=C1C(=O)O[C@H]2[C@H]1CC/C(COC(=O)NCCCCCNC(=O)OC/C1=C/CC[C@@]3(C)O[C@H]3[C@H]3OC(=O)C(=C)[C@@H]3CC1)=C\CC[C@@]1(C)O[C@@H]21
KM12
  GI50: 6.53 µM
  CC50: 54.2 µM
[1]
  EC50: 1.6 µM
A549
  GI50: 14.9 µM
  CC50: 71.7 µM
[2]
  Ratio EC50: 2
OVCAR-8
  GI50: 3.27 µM
  CC50: 61 µM
NCI-H23
  GI50: 2.66 µM
  CC50: 45.5 µM
TK-10
  GI50: 1.82 µM
  CC50: 11.8 µM
SF-295
  GI50: 11.1 µM
  CC50: 65.2 µM
[3]
  EC50: 1.6 µM
MDA-MB-231
  GI50: 1.47 µM
  LC50: 6.4 µM
MDA-MB-435
  GI50: 1.51 µM
  CC50: 7.3 µM
SK-MEL-2
  GI50: 2.01 µM
  CC50: 7.81 µM
HCT-116
  GI50: 0.54 µM
  CC50: 4.56 µM
NCI-H460
  GI50: 4.34 µM
  CC50: 50.7 µM
[4]
  GI50: 2.91 µM
  CC50: > 100 µM
DU-145
  GI50: 3.06 µM
  LC50 (concentration killing half the cells): 32.6 µM
SR
  GI50: 0.38 µM
  CC50: > 100 µM
SK-OV-3
  GI50: 5.99 µM
  CC50: 49.9 µM
MOLT-4
  GI50: 1.48 µM
  CC50: > 100 µM
HCC 2998
  GI50: 6.71 µM
  CC50: 53.9 µM
NCI-H226
  GI50: 2.56 µM
  CC50: 30.9 µM
SN12C
  GI50: 2.49 µM
  CC50: 45.5 µM
LOX IMVI
  GI50: 0.46 µM
  CC50: 5.82 µM
HCT-15
  GI50: 6.18 µM
  CC50: 49.8 µM
PC-3
  GI50: 3.79 µM
  LC50 (concentration killing half the cell population): 49.4 µM
UACC-62
  GI50: 1.41 µM
  CC50: 7.04 µM
U-251
  GI50: 3.51 µM
  CC50: 51.5 µM
MCF7
  GI50: 0.39 µM
MCF7; read-out: LC50 (the source's name)
  CC50: 6.2 µM
CAKI-1
  GI50: 16.1 µM
  CC50: 68.1 µM
OVCAR-4
  GI50: 2.72 µM
  CC50: 41.9 µM
RXF 393
  GI50: 0.85 µM
  CC50: 6.35 µM
[5]
  GI50: 70 µM
  CC50: > 100 µM
SNB-75
  GI50: 2.2 µM
  CC50: 33.8 µM

## C=C1C(=O)O[C@H]2[C@H]1CC/C(COC(=O)NCCCCNC(=O)OC/C1=C/CC[C@@]3(C)O[C@H]3[C@H]3OC(=O)C(=C)[C@@H]3CC1)=C\CC[C@@]1(C)O[C@@H]21
KM12
  GI50: 3.18 µM
  CC50: 43.3 µM
[1]
  EC50: 2 µM
A549
  GI50: 8.02 µM
  CC50: 58.7 µM
[2]
  Ratio EC50: 2
OVCAR-8
  GI50: 2.18 µM
  CC50: 40.2 µM
NCI-H23
  GI50: 2.18 µM
  CC50: 30.4 µM
TK-10
  GI50: 1.61 µM
  CC50: 11.3 µM
SF-295
  GI50: 13 µM
  CC50: 57.7 µM
[3]
  EC50: 2.2 µM
MDA-MB-231
  GI50: 1.53 µM
  LC50: 6.83 µM
MDA-MB-435
  GI50: 1.24 µM
  CC50: 9.42 µM
SK-MEL-2
  GI50: 1.77 µM
  CC50: 29.3 µM
HCT-116
  GI50: 1.12 µM
  CC50: 6.19 µM
NCI-H460
  GI50: 4.61 µM
  CC50: 60.7 µM
[4]
  GI50: 2.54 µM
  CC50: > 100 µM
DU-145
  GI50: 3.21 µM
  LC50 (concentration killing half the cells): 33.8 µM
SR
  GI50: 0.54 µM
  CC50: > 100 µM
SK-OV-3
  GI50: 12.7 µM
  CC50: 50.4 µM
MOLT-4
  GI50: 1.47 µM
  CC50: > 100 µM
HCC 2998
  GI50: 2.35 µM
  CC50: 9.73 µM
NCI-H226
  GI50: 11.4 µM
  CC50: 81.6 µM
SN12C
  GI50: 2.75 µM
  CC50: 39.5 µM
LOX IMVI
  GI50: 0.51 µM
  CC50: 5.15 µM
HCT-15
  GI50: 5.61 µM
  CC50: 56.3 µM
PC-3
  GI50: 2.55 µM
  LC50 (concentration killing half the cell population): 30.5 µM
UACC-62
  GI50: 0.75 µM
  CC50: 7.06 µM
U-251
  GI50: 2.94 µM
  CC50: 33.3 µM
MCF7
  GI50: 0.38 µM
CAKI-1
  GI50: 10.8 µM
  CC50: 49.1 µM
OVCAR-4
  GI50: 1.77 µM
  CC50: 30.5 µM
RXF 393
  GI50: 1.44 µM
  CC50: 7.84 µM
[5]
  GI50: 37.7 µM
  CC50: > 100 µM
SNB-75
  GI50: 2.19 µM
  CC50: 66.3 µM
